Legend:
PDGFRβ = PDGFRβ (Homo sapiens, UniProt P09619); experiment: Kinase activity screening; assay type: biochemical; details: FX-9 at 2.5 μM, ATP at Km (200 μM)
Method in brief: (§1)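 Radiometric substrate-phosphorylation screen covering a panel of 58 human kinases run by a contract service. […] Activity is given as a percentage of mean activity in positive control samples (100%). Values <30% were scored strong hits, 30–70% partial hits and >70% no hit.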

EphA5 = EphA5 (Homo sapiens, UniProt P54756); experiment: Kinase activity screening; assay type: biochemical; details: FX-9 at 2.5 μM, ATP at Km (10 μM)
Method in brief: as §1

CK1γ1 = CK1γ1 (Homo sapiens, UniProt Q9HCP0); experiment: Kinase activity screening; assay type: biochemical; details: FX-9 at 2.5 μM, ATP at Km (15 μM)
Method in brief: as §1

PI3 Kinase (p110a/p85a) = PI3 Kinase (p110a/p85a) (Homo sapiens, UniProt P42336); experiment: Kinase activity screening; assay type: biochemical; details: FX-9 at 2.5 μM, ATP at Km (200 μM)
Method in brief: as §1

PRAK = PRAK (Homo sapiens, UniProt Q8IW41); experiment: Kinase activity screening; assay type: biochemical; details: FX-9 at 2.5 μM, ATP at Km (15 μM)
PRAK, sequence (Q8IW41 whole entry): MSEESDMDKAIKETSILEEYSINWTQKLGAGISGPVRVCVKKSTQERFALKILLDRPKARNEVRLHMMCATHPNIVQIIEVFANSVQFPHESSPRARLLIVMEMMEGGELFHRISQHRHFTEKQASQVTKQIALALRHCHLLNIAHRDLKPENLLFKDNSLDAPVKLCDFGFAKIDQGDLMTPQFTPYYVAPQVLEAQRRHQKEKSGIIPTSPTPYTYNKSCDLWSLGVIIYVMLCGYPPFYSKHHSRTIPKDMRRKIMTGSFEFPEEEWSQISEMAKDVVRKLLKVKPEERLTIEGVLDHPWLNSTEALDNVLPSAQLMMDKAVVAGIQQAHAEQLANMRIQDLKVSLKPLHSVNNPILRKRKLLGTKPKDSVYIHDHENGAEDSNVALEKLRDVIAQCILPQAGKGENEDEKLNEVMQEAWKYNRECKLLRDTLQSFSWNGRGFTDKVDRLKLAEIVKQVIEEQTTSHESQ
Method in brief: (§2)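 Radiometric kinase-panel screen of 58 human kinases, measuring substrate phosphorylation. […] Activity is given as % of the mean positive-control kinase activity (100%). Below 30% counts as a strong hit, 30–70% as a partial hit, and above 70% as no hit.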

MAPKAP-K2 = MAPKAP-K2 (Homo sapiens, UniProt P49137); experiment: Kinase activity screening; assay type: biochemical; details: FX-9 at 2.5 μM, ATP at Km (90 μM)
MAPKAP-K2, sequence (P49137 whole entry): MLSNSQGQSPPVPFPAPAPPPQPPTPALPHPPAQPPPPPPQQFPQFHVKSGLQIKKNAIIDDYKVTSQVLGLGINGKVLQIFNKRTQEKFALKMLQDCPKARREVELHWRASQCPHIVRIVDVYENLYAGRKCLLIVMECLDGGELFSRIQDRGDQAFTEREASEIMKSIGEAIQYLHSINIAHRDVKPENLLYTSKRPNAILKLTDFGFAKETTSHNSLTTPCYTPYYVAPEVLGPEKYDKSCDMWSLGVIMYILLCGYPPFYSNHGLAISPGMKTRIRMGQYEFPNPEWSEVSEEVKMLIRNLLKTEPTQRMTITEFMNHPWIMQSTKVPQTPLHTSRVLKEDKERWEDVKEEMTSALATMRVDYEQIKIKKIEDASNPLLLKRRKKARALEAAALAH
Method in brief: as §1

CDK7/cyclinH/MAT1 = CDK7/cyclinH/MAT1 (Homo sapiens, UniProt P50613); experiment: Kinase activity screening; assay type: biochemical; details: FX-9 at 2.5 μM, ATP at Km (90 μM)
CDK7/cyclinH/MAT1, sequence (P50613 whole entry): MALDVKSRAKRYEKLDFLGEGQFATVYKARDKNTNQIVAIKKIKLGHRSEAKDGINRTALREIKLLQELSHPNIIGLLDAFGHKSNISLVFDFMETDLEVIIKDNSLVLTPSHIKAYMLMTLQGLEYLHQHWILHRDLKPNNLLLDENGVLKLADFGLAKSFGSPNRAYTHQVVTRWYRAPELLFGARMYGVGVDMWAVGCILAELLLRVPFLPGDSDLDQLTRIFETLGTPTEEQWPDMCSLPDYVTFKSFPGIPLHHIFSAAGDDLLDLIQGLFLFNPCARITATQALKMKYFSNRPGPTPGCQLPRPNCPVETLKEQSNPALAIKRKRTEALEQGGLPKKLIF
CDK7/cyclinH/MAT1, sequence (P51946 whole entry partner): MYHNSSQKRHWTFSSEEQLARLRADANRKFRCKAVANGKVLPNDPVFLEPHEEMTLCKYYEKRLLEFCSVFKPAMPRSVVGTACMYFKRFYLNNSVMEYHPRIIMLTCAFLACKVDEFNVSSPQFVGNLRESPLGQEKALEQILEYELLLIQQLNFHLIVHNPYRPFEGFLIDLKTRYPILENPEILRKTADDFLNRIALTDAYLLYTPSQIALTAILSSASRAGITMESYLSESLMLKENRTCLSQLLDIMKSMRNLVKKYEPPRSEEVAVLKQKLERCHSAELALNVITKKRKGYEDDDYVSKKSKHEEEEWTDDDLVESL
CDK7/cyclinH/MAT1, sequence (P51948 whole entry partner): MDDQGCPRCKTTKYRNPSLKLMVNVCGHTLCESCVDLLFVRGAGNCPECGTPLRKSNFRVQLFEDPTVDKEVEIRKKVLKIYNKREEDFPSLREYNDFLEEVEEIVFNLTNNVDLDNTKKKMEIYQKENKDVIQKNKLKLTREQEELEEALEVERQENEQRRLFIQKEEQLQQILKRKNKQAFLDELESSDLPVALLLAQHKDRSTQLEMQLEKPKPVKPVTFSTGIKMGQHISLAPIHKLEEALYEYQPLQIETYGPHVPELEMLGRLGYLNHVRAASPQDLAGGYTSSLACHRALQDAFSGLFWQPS
Method in brief: as §1

pSTAT3 = experiment: Western blot, SEM cells; assay type: cell-based, human; details: 2.5 μM or 5.0 μM, 48 h
Method in brief: (§3)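 SEM or RS4;11 cells took DMSO, 2.5 or 5.0 μM test compound for 48 h. Cells (1–5×10^6) were lysed in RIPA buffer with sonication, run on SDS gels, blotted to PVDF and imaged by near-infrared fluorescence. Bands were normalised to GAPDH, and the phospho/total protein ratio was set relative to DMSO control (=1).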

CDK1/cyclinB = CDK1/cyclinB (Homo sapiens, UniProt P06493); experiment: Kinase activity screening; assay type: biochemical; details: FX-9 at 2.5 μM, ATP at Km (45 μM)
Method in brief: as §1

CEM cells = experiment: Proliferation, viable cell count by trypan blue exclusion; assay type: cell-based, human; details: 72 h
Method in brief: (§4)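 Human B-ALL (SEM, RS4;11) and T-ALL (Jurkat, CEM) lines were grown with 10% heat-inactivated FBS and penicillin/streptomycin at 37°C, 5% CO2. Cells took test compound at 0.1–5.0 μM (methods: 0.5–5.0 μM) or DMSO for up to 72 h. Viable cells were counted by trypan blue exclusion and expressed relative to control (100%). IC50 came from three separate experiments, each in triplicate.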

Jurkat cells [1] = experiment: WST-1 metabolic activity assay; assay type: cell-based; details: Homo sapiens, 72 h, read-out: metabolic activity
Method in brief: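 Test compound came from a 10 mM DMSO stock. Cells were seeded at 5×10^4/well in triplicate with 5 or 10 μM final compound; controls got matched DMSO. After 72 h at 37°C, 5% CO2, WST-1 was added for a further 3 h. Absorbance was read at 450 nm (reference 620 nm), and metabolic activity given as % of DMSO control.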

CaMKI = CaMKI (Homo sapiens, UniProt Q14012); experiment: Kinase activity screening; assay type: biochemical; details: FX-9 at 2.5 μM, ATP at Km (200 μM)
Method in brief: as §1

SRPK1 = SRPK1 (Homo sapiens, UniProt Q96SB4); experiment: Kinase activity screening; assay type: biochemical; details: FX-9 at 2.5 μM, ATP at Km (10 μM)
Method in brief: as §2

DRAK1 = DRAK1 (Homo sapiens, UniProt Q9UEE5); experiment: Kinase activity screening; assay type: biochemical; details: FX-9 at 2.5 μM, ATP at Km (10 μM)
DRAK1, sequence (Q9UEE5 whole entry): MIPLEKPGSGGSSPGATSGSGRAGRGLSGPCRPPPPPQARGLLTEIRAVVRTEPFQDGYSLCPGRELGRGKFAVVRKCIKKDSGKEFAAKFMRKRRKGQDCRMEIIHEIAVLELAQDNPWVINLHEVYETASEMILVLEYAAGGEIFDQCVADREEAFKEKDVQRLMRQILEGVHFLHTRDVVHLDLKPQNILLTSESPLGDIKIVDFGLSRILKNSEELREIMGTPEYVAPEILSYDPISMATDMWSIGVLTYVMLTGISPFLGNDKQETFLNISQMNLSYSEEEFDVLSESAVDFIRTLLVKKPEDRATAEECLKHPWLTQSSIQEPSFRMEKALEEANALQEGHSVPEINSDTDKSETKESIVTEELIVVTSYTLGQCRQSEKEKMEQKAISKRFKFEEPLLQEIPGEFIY
Method in brief: as §1

PI3 Kinase (p110d/p85a) = PI3 Kinase (p110d/p85a) (Homo sapiens, UniProt O00329); experiment: Kinase activity screening; assay type: biochemical; details: FX-9 at 2.5 μM, ATP at Km (200 μM)
PI3 Kinase (p110d/p85a), sequence (O00329 whole entry): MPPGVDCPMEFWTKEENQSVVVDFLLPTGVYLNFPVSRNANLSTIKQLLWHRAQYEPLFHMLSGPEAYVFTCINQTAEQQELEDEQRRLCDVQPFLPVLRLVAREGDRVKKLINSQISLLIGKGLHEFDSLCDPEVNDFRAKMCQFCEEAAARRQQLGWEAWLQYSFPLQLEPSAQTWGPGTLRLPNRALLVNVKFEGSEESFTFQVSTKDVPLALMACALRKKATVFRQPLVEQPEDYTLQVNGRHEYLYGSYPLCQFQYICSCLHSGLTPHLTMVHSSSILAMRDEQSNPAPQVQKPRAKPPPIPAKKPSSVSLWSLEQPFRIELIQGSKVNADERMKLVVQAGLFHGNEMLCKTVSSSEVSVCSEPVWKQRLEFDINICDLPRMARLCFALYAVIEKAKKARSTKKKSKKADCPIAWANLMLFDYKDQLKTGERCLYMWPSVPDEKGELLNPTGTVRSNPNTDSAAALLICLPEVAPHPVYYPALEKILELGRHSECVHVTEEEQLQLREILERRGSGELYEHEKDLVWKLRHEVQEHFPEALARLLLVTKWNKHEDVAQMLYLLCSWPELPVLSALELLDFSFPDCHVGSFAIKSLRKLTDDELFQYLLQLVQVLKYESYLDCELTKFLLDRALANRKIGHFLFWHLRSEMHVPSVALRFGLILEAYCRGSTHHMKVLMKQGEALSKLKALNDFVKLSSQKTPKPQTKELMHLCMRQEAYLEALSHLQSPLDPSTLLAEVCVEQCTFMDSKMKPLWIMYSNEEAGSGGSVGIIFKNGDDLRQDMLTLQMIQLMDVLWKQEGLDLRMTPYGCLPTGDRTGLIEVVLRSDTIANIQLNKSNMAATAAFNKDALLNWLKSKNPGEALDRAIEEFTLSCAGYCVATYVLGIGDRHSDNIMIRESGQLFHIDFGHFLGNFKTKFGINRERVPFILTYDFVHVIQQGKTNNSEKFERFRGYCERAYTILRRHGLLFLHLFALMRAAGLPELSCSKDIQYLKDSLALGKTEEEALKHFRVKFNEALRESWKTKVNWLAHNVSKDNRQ
PI3 Kinase (p110d/p85a), sequence (P27986 whole entry partner): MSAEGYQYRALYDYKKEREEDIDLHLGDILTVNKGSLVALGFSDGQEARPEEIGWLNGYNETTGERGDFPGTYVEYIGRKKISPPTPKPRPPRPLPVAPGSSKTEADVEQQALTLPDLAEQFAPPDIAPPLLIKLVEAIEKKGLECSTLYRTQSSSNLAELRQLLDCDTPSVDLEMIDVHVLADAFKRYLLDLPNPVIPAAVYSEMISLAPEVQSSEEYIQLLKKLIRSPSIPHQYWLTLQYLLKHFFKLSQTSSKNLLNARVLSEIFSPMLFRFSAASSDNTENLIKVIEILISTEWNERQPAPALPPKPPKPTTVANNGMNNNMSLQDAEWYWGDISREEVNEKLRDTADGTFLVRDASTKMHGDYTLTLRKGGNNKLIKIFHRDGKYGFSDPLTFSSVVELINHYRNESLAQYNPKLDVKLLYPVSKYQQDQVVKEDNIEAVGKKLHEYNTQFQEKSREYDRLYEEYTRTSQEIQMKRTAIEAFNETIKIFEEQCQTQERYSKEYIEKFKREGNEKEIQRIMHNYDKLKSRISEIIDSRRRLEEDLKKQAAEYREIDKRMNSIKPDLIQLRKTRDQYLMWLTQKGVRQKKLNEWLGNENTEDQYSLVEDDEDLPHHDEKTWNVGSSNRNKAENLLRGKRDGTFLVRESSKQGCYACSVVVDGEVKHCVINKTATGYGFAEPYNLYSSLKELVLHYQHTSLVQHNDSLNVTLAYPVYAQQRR
Method in brief: as §1

EphB4 = EphB4 (Homo sapiens, UniProt P54760); experiment: Kinase activity screening; assay type: biochemical; details: FX-9 at 2.5 μM, ATP at Km (10 μM)
Method in brief: as §1

CDK2/cyclinA = CDK2/cyclinA (Homo sapiens, UniProt P24941); experiment: Kinase activity screening; assay type: biochemical; details: FX-9 at 2.5 μM, ATP at Km (45 μM)
Method in brief: as §1

Jurkat cells [2] = experiment: Apoptosis, Annexin V FITC / propidium iodide flow cytometry; assay type: cell-based, human; details: 5 μM, 72 h, DMSO 18.7%
PKCθ = PKCθ (Homo sapiens, UniProt Q04759); experiment: Kinase activity screening; assay type: biochemical; details: FX-9 at 2.5 μM, ATP at Km (15 μM)
Method in brief: as §2

Jurkat cells [3] = experiment: Proliferation, viable cell count by trypan blue exclusion; assay type: cell-based, human; details: 72 h
Method in brief: as §4

PI3 Kinase (p110b/p85a) = PI3 Kinase (p110b/p85a) (Homo sapiens, UniProt P42338); experiment: Kinase activity screening; assay type: biochemical; details: FX-9 at 2.5 μM, ATP at Km (200 μM)
Method in brief: as §1

GSK3β = GSK3β (Homo sapiens, UniProt P49841); experiment: Kinase activity screening; assay type: biochemical; details: FX-9 at 2.5 μM, ATP at Km (15 μM)
Method in brief: as §1

Fyn = Fyn (Homo sapiens, UniProt P06241); experiment: Kinase activity screening; assay type: biochemical; details: FX-9 at 2.5 μM, ATP at Km (70 μM)
Method in brief: as §1

pAKT = experiment: Western blot, SEM cells; assay type: cell-based, human; details: 2.5 μM or 5.0 μM, 48 h
Method in brief: as §3

MLK1 = MLK1 (Homo sapiens, UniProt P80192); experiment: Kinase activity screening; assay type: biochemical; details: FX-9 at 2.5 μM, ATP at Km (45 μM)
Method in brief: as §1

PKBα = PKBα (Homo sapiens, UniProt P31749); experiment: Kinase activity screening; assay type: biochemical; details: FX-9 at 2.5 μM, ATP at Km (155 μM)
PKBα, sequence (P31749 whole entry): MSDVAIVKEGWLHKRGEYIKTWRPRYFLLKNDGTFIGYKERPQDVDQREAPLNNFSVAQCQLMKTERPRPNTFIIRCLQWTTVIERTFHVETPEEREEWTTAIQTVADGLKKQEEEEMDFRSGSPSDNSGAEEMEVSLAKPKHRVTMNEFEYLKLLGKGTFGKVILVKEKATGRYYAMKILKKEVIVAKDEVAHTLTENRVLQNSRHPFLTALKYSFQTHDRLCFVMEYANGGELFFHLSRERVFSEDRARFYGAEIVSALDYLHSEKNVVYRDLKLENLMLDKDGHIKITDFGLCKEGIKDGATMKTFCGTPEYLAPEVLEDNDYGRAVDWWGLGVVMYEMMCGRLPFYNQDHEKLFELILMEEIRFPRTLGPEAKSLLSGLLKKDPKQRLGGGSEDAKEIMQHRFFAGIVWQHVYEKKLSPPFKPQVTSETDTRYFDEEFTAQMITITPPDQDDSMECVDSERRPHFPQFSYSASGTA
Method in brief: as §1

SAPK2a = SAPK2a (Homo sapiens, UniProt Q16539); experiment: Kinase activity screening; assay type: biochemical; details: FX-9 at 2.5 μM, ATP at Km (90 μM)
Method in brief: as §2

PKA = PKA (Homo sapiens, UniProt P17612); experiment: Kinase activity screening; assay type: biochemical; details: FX-9 at 2.5 μM, ATP at Km (10 μM)
Method in brief: as §1

CDK9/cyclin T1 = CDK9/cyclin T1 (Homo sapiens, UniProt P50750); experiment: Kinase activity screening; assay type: biochemical; details: FX-9 at 2.5 μM, ATP at Km (45 μM)
Method in brief: as §1

CHK1 = CHK1 (Homo sapiens, UniProt O14757); experiment: Kinase activity screening; assay type: biochemical; details: FX-9 at 2.5 μM, ATP at Km (90 μM)
CHK1, sequence (O14757 whole entry): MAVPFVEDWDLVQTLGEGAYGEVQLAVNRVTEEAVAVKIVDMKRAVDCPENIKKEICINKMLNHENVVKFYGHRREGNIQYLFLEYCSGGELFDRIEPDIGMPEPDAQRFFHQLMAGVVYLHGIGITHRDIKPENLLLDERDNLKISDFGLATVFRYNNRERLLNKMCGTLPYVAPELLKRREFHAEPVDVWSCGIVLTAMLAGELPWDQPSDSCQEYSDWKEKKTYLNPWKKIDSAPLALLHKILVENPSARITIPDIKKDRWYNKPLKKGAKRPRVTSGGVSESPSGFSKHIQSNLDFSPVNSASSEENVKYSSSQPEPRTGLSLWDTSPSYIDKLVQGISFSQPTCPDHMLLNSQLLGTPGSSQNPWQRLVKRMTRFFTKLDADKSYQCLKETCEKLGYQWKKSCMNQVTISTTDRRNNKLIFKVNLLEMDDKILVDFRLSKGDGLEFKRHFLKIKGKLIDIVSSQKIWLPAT
Method in brief: as §1

Plk3 = Plk3 (Homo sapiens, UniProt Q9H4B4); experiment: Kinase activity screening; assay type: biochemical; details: FX-9 at 2.5 μM, ATP at Km (70 μM)
Method in brief: as §2

For Cc1ccc(-c2cc3ccccc3c(N)n2)cc1 [FX-9, 3-(p-Tolyl)isoquinolin-1-amine], the “Kinase activity (% control)” value (PDGFRβ) was 99 % control, the “Kinase activity (% control)” value (EphA5) was 98 % control and the “Kinase activity (% control)” value (CK1γ1) was 98 % control. For the same molecule, the “Kinase activity (% control)” value (PI3 Kinase (p110a/p85a)) was 101 % control, the “Kinase activity (% control)” value (PRAK) was 79 % control and the “Kinase activity (% control)” value (MAPKAP-K2) was 87 % control. The “Kinase activity (% control)” value (CDK7/cyclinH/MAT1) was 91 % control, the “pSTAT3 level (western blot)” value (pSTAT3) was “reduced” and the “Kinase activity (% control)” value (CDK1/cyclinB) was 97 % control. The “Proliferation compared to control cells (100%)” value (CEM cells; CEM, 2.5 μM) was 24.1%, the IC50 (CEM cells; Homo sapiens, CCRF-CEM, read-out: IC50 based on proliferation) was 1.94 ± 0.03 µM and the viability at 5 µM (Jurkat cells [1]) was 10.4%. For the same molecule, the viability at 10 µM (Jurkat cells [1]) was 13.6%, the “Kinase activity (% control)” value (CaMKI) was 100 % control and the “Kinase activity (% control)” value (SRPK1) was 94 % control. The “Kinase activity (% control)” value (DRAK1) was 81 % control, the “Kinase activity (% control)” value (PI3 Kinase (p110d/p85a)) was 100 % control and the “Kinase activity (% control)” value (EphB4) was 83 % control. For the same molecule, the “Kinase activity (% control)” value (CDK2/cyclinA) was 90 % control, the “Apoptosis (total of early apoptotic and late apoptotic and necrotic cells)” value (Jurkat cells [2]) was 48.7% and the “Kinase activity (% control)” value (PKCθ) was 96 % control. For the same molecule, the “Proliferation compared to control cells (100%)” value (Jurkat cells [3]; 2.5 μM) was 16.3%, the IC50 (Jurkat cells [3]; Homo sapiens, read-out: IC50 based on proliferation) was 1.67 ± 0.03 µM and the “Kinase activity (% control)” value (PI3 Kinase (p110b/p85a)) was 97 % control. For the same molecule, the “Kinase activity (% control)” value (GSK3β) was 88 % control, the “Kinase activity (% control)” value (Fyn) was 97 % control and the “pAKT level (western blot)” value (pAKT) was “reduced”. The “Kinase activity (% control)” value (MLK1) was 84 % control, the “Kinase activity (% control)” value (PKBα) was 98 % control and the “Kinase activity (% control)” value (SAPK2a) was 98 % control. The “Kinase activity (% control)” value (PKA) was 92 % control, the “Kinase activity (% control)” value (CDK9/cyclin T1) was 86 % control and the “Kinase activity (% control)” value (CHK1) was 94 % control. The “Kinase activity (% control)” value (Plk3) was 99 % control.

Source: PMC6720533 (Biomolecules & Therapeutics, 2019)
